# Assay results from paper PMC13103313 (Nature Communications, 2026).
# Key:
# zebrafish larvae [1] = test: ISO-induced tachycardia model in zebrafish larvae; assay type: in vivo; details: 100 μM; 10 μM ISO 100 min; zebrafish larvae 3–4 dpf
# zebrafish larvae [2] = test: Heart rate recording in zebrafish larvae; assay type: in vivo; details: 10 μM
# NaV1.5 F1760A = NaV1.5 F1760A (Homo sapiens, UniProt Q14524, F1760A); test: Whole-cell patch-clamp of NaV1.5 F1760A mutant in HEK293T cells; assay type: cell-based; details: HEK-293T, read-out: inhibition rate, NaV1.5 F1760A
# NaV1.5 channels = NaV1.5 channels (Homo sapiens, UniProt Q14524); test: Whole-cell patch-clamp recording of NaV1.5 currents in HEK293T cells; assay type: cell-based; details: HEK-293T, read-out: inhibition rate, NaV1.5 WT, 100 μM
# [3] = system: Na+ current in primary ventricular myocytes; test: Voltage-gated Na+ current in rat primary ventricular myocytes; assay type: cell-based; details: 10 µM; rat primary cardiomyocytes; 365 vs 480 nm
# Summary of the method: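 Ventricular myocytes from 1–2-day-old Sprague-Dawley rats, dissociated with 0.05% trypsin and 0.1% collagenase II, with fibroblasts removed by 2 h pre-plating. Cultured in DMEM with 10% FBS at 37 °C. Whole-cell voltage clamp followed the HEK293T Na+ protocol (hold −120 mV, 50 ms step to −20 mV).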
# NaV1.5 V405A = NaV1.5 V405A (Homo sapiens, UniProt Q14524, V405A); test: Whole-cell patch-clamp of NaV1.5 V405A mutant in HEK293T cells; assay type: cell-based; details: HEK-293T, read-out: inhibition rate, NaV1.5 V405A
# Chain of NaV1.5 F1760A (Q14524 whole entry F1760A): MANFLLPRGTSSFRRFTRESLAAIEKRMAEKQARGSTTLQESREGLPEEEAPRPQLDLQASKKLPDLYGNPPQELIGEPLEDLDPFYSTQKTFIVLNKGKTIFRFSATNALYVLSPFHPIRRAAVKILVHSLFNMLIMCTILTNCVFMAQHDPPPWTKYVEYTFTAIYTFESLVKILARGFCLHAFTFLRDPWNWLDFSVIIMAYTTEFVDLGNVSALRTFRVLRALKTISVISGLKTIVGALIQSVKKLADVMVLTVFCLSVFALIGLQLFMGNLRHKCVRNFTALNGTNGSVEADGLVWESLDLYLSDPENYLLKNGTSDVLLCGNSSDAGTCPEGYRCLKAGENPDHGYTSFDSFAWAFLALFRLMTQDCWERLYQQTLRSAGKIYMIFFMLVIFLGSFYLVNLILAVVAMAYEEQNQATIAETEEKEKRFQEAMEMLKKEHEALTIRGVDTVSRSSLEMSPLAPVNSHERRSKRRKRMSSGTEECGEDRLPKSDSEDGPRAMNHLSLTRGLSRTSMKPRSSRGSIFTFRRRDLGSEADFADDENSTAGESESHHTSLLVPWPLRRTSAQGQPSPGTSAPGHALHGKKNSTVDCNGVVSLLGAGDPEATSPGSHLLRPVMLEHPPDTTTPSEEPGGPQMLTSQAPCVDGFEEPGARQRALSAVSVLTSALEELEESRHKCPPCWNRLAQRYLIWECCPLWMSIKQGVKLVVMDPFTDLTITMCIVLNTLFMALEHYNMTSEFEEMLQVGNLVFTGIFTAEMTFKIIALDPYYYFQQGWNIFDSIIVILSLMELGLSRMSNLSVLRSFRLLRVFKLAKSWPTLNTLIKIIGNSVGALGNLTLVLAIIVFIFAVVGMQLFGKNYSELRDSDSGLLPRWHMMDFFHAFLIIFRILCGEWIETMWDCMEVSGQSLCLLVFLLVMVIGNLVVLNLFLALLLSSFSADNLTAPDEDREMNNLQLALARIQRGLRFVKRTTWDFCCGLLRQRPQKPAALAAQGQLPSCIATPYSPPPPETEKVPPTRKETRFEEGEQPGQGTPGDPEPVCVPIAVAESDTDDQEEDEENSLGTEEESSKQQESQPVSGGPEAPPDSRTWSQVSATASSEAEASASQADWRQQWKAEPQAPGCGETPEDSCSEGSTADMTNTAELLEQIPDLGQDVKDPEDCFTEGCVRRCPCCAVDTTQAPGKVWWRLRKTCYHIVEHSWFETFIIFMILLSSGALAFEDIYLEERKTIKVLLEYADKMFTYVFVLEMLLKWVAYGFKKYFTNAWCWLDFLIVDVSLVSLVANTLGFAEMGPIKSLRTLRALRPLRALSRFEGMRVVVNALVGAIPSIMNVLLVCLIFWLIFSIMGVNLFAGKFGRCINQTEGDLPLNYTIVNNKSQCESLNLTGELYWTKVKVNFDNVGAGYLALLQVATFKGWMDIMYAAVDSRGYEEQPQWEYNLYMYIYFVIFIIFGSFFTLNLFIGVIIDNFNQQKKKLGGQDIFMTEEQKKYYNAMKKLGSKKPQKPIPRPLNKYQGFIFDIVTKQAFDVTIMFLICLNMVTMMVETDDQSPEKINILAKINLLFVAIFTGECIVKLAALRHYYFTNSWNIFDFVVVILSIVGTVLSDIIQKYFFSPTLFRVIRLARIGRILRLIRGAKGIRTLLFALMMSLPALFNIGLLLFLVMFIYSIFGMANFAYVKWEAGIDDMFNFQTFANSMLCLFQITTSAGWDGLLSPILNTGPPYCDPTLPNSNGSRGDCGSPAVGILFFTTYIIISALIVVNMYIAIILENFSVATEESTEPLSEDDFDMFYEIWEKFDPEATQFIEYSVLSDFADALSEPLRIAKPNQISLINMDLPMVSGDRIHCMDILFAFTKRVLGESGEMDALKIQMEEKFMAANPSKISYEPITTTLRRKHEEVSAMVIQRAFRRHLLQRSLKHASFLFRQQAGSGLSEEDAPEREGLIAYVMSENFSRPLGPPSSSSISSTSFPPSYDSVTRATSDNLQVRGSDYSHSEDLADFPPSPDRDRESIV
# Chain of NaV1.5 channels (Q14524 whole entry): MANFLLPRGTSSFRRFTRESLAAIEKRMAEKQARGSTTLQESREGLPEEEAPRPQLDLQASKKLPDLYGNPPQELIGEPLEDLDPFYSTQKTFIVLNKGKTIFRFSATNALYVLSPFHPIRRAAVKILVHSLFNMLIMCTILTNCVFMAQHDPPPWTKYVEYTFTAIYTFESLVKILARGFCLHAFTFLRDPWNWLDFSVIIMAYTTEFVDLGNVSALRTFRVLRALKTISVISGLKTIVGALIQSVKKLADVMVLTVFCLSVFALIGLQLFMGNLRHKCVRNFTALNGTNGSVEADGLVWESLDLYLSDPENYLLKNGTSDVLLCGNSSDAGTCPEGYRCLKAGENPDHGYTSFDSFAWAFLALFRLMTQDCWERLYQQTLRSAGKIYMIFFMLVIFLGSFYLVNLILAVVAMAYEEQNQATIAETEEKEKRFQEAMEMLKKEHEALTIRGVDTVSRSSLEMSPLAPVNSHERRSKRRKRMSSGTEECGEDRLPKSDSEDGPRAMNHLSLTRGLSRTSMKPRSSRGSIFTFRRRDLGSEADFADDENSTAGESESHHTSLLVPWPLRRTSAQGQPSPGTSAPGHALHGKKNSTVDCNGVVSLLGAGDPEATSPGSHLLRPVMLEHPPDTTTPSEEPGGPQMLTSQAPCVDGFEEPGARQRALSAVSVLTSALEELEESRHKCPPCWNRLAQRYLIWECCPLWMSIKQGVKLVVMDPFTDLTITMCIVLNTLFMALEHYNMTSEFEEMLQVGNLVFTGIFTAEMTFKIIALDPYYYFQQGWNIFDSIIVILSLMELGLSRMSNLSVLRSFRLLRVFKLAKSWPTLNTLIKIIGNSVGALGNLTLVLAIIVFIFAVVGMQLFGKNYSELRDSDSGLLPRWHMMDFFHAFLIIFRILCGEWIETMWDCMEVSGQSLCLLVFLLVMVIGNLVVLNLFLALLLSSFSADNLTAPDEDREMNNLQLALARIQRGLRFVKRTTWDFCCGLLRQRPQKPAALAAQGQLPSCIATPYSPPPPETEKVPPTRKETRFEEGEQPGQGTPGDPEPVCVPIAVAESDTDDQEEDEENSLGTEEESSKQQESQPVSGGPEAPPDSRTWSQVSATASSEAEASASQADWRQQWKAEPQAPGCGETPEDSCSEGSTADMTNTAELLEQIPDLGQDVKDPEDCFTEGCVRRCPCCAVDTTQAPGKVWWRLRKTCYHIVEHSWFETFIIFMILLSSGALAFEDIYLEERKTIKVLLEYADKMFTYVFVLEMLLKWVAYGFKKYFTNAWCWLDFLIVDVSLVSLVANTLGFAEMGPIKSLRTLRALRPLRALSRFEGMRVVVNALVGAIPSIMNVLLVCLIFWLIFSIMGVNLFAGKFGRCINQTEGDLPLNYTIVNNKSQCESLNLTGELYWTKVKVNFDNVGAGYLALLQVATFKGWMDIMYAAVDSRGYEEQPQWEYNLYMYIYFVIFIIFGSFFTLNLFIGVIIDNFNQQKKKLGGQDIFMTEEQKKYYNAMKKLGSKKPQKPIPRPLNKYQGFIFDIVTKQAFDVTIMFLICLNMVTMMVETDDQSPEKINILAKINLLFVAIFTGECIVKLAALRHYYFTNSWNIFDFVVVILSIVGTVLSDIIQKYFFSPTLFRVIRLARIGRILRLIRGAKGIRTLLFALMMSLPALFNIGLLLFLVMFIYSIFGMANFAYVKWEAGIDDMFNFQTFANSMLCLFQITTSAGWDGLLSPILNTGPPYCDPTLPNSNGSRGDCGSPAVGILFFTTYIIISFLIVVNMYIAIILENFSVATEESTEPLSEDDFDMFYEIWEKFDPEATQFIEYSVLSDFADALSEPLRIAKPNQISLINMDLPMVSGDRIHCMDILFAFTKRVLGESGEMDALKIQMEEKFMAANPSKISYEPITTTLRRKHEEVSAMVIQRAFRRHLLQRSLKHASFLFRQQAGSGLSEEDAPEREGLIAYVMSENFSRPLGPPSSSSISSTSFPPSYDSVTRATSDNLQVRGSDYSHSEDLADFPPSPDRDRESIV
structure (smiles),measurement,setting,value
"C=C[C@H]1C[N@@]2CC[C@H]1C[C@@H]2[C@@H](O)c1ccnc2ccc(OC)cc12 [Quinidine, quinidine]",effect on heart rate in ISO-pretreated larvae,zebrafish larvae [1],markedly attenuate heart rate
same,heart rate normalized to control in dark,"zebrafish larvae [2]; soaking 1-[…] in the dark, zebrafish larvae 2 dpf",90.8 ± 1.4%
same,heart rate normalized to control in dark,"zebrafish larvae [2]; 365 nm followed by 480 nm illumination, 5 min each",91.6 ± 1.3%
same,heart rate normalized to control in dark,zebrafish larvae [2]; after 365 nm illumination for 5 min,93.9 ± 0.9%
same,inhibition at 100 µM,NaV1.5 F1760A,32.6 ± 1.8%
same,inhibition at 100 µM,NaV1.5 channels,77.6 ± 3.2%
same,"photoswitching efficacy (optical control), Na+ current",[3],0.8 ± 0.8%
same,inhibition at 100 µM,NaV1.5 V405A,51.2 ± 2.3%
